Reference: ChEMBL document CHEMBL1145517, “Kinetic characterization of squalene synthase from Trypanosoma cruzi: selective inhibition by quinuclidine derivatives” (Antimicrob Agents Chemother, 2007)

T1: Squalene synthase (Homo sapiens, UniProt P37268)
T1 sequence (P37268 whole entry): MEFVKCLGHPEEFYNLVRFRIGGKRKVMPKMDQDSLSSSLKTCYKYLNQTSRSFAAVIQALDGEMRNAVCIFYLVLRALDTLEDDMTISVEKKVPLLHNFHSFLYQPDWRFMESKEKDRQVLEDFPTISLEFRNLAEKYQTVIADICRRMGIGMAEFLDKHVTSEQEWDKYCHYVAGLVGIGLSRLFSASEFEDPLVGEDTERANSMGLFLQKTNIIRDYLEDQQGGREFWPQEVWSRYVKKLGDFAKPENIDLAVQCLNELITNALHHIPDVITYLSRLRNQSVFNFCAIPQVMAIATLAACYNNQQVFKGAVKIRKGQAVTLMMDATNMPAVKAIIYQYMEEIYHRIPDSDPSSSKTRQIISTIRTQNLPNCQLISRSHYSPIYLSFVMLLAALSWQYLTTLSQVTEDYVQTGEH


Assays:
[1] = Selectivity index, ratio of IC50 for rat L6 cells over IC50 for intracellular Trypanosoma cruzi amastigotes; assay type: functional
L6 = assay: Growth inhibition of rat L6 cells; assay type: cell-based
Trypanosoma cruzi [2] = assay: Antitrypanosomal activity against intracellular Trypanosoma cruzi amastigotes in rat L6 cells; assay type: functional, organism-based
Summary of the method: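 L6 rat myoblasts were seeded at 2,000 cells/well in RPMI 1640 with 10% FBS and 2 mM L-glutamine. After 24 h, 5,000 Tulahuen C2C4 trypomastigotes expressing lacZ were added with twofold serial drug dilutions. Plates were incubated 4 days at 37°C in 5% CO2. CPRG/Nonidet was then added, and colour was read at 540 nm after 2–4 h. IC50 came from the sigmoidal inhibition curve.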

[3] = Selectivity index, ratio of IC50 for human recombinant squalene synthase over IC50 for Trypanosoma cruzi squalene synthase
Summary of the method: (§1)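 T. cruzi enzyme was purified TcSQS24/36; human SQS was E. coli extract expressing pHSS16. Stopped with NaOH, squalene carrier added, TLC in toluene-ethyl acetate 9:1, squalene zone counted by scintillation. Index = human IC50 / T. cruzi IC50.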

Squalene synthase = biological target: T1, Squalene synthase; assay: Inhibition of human recombinant squalene synthase
Summary of the method: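 The enzyme source was extracts of E. coli expressing truncated human SQS. Activity was measured as [3H]FPP-to-squalene conversion at 0.5 μM FPP and 0.25 mM NADPH in pH 7.4 MOPS-NaOH with MgCl2, CHAPS, Tween 80 and DTT, for 5 min at 37°C. Reactions were stopped with NaOH, squalene was separated by silica TLC (toluene-ethyl acetate 9:1) and counted by scintillation, and IC50 was curve-fitted.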

[4] = Inhibition of Trypanosoma cruzi recombinant squalene synthase
Summary of the method: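 The enzyme was purified His-tagged T. cruzi SQS expressed in E. coli, truncated by 24 N-terminal and 36 C-terminal residues. Activity was measured as [3H]FPP-to-[3H]squalene conversion in pH 7.4 MOPS-NaOH with 20 mM MgCl2, 5 mM CHAPS, 1% Tween 80, 10 mM DTT, 0.25 mM NADPH and 0.5 μM FPP, 5 min at 37°C. Reactions were stopped with NaOH, squalene was separated by silica TLC and counted by scintillation, and IC50 was curve-fitted.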

Trypanosoma cruzi [5] = assay: Activity of Trypanosoma cruzi microsomal or mitochondrial squalene synthase
Trypanosoma cruzi [6] = assay: Activity of Trypanosoma cruzi glycosomal squalene synthase
Trypanosoma cruzi [7] = assay: Activity of Trypanosoma cruzi truncated squalene synthase 24/36
Summary of the method: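 Purified N-His-tagged TcSQS24/36 (E. coli, IMAC then MonoQ) in 50 mM MOPS-NaOH pH 7.4, 20 mM MgCl2, 5 mM CHAPS, 1% Tween 80, 10 mM DTT, 0.025 mg/ml BSA. [3H]FPP to [3H]squalene, 5 min at 37°C. FPP Km: 1–20 μM FPP with 2 mM NADPH. NADPH Km: 5–400 μM NADPH with 20 μM FPP. Nonlinear hyperbolic fits.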

Saccharomyces cerevisiae = assay: Activity of Saccharomyces cerevisiae C-terminal truncated squalene synthase
Leishmania mexicana [8] = assay: Activity of Leishmania mexicana microsomal or mitochondrial squalene synthase
Leishmania mexicana [9] = assay: Activity of Leishmania mexicana glycosomal squalene synthase
Homo sapiens = species on record: Homo sapiens; assay: Activity of human double-truncated squalene synthase; summary of the method: as §1
[10] = substrate: CC(C)=CCC/C(C)=C/CC/C(C)=C/COP(=O)(O)OP(=O)(O)O; assay: (§2) Activity of human full length squalene synthase expressed in baculovirus
[11] = substrate: NC(=O)c1ccc[n+]([C@@H]2O[C@H](COP(=O)([O-])OP(=O)(O)OC[C@H]3O[C@@H](n4cnc5c(N)ncnc54)[C@H](OP(=O)(O)O)[C@@H]3O)[C@@H](O)[C@H]2O)c1; assay: as §2

Row | Molecule | Ratio IC50 [1] | IC50 (L6) [nM] | IC50 (Trypanosoma cruzi [2]) [nM] | Ratio IC50 [3] | IC50 (Squalene synthase) [nM] | IC50 [4] [nM] | further results
1 | C1=C(Cc2ccc(-c3ccccc3)cc2)C2CCN1CC2 | 4.4 | 20500 | 4700 | > 27 | > 20000 | 730 | 
2 | COCCCOc1ccc(C#C[C@@]2(O)CN3CCC2CC3)c(Cc2ccccc2)n1 |  |  | 11 | 1.7 | 6 | 3.52 | 
3 | CCOC(=O)c1ccc(C2=CN3CCC2CC3)cc1 | 17 |  |  | 140 | 7000 | 50 | 
4 | O[C@]1(C#Cc2cccc(OCc3ccccc3)c2)CN2CCC1CC2 | 4.7 | 45000 | 9600 | > 13 | > 20000 | 1500 | 
5 | NC(=O)c1ccc[n+]([C@@H]2O[C@H](COP(=O)([O-])OP(=O)(O)OC[C@H]3O[C@@H](n4cnc5c(N)ncnc54)[C@H](OP(=O)(O)O)[C@@H]3O)[C@@H](O)[C@H]2O)c1 |  |  |  |  |  |  | Km (Trypanosoma cruzi [5]): 33 µM; Vmax (Trypanosoma cruzi [5]): 0.76 nmol/min/mg; Km (Trypanosoma cruzi [6]): 40 µM; Vmax (Trypanosoma cruzi [6]): 0.43 nmol/min/mg; Km (Trypanosoma cruzi [7]): 23.3 µM; Vmax (Trypanosoma cruzi [7]): 1850 nmol/min/mg; Km (Saccharomyces cerevisiae): 530 µM; Km (Leishmania mexicana [8]): 57 µM; Vmax (Leishmania mexicana [8]): 0.84 nmol/min/mg; Km (Leishmania mexicana [9]): 62 µM; Vmax (Leishmania mexicana [9]): 0.58 nmol/min/mg
6 | CC(C)=CCC/C(C)=C/CC/C(C)=C/COP(=O)(O)OP(=O)(O)O |  |  |  |  |  |  | Km (Trypanosoma cruzi [5]): 2.3 µM; Vmax (Trypanosoma cruzi [5]): 1.18 nmol/min/mg; Km (Homo sapiens): 2.8 µM; Km (Trypanosoma cruzi [6]): 2.8 µM; Vmax (Trypanosoma cruzi [6]): 0.97 nmol/min/mg; Km (Trypanosoma cruzi [7]): 5.25 µM; Vmax (Trypanosoma cruzi [7]): 1430 nmol/min/mg; Km (Saccharomyces cerevisiae): 2.5 µM; Km (Leishmania mexicana [8]): 2.8 µM; Vmax (Leishmania mexicana [8]): 0.98 nmol/min/mg; Km (Leishmania mexicana [9]): 3.2 µM; Vmax (Leishmania mexicana [9]): 0.75 nmol/min/mg
7 | C(#Cc1ccc(OCc2ccccc2)cc1)C1=CN2CCC1CC2 | 15 | 47200 | 3100 | 0.3 | 250 | 830 | 
8 | CO[C@H]1CN(c2ccc(C#C[C@@]3(O)CN4CCC3CC4)c(Cc3ccccc3)n2)C[C@H]1O |  |  | 8 | 1.8 | 1.5 | 0.84 | 
9 | Squalene synthase (Homo sapiens), P37268 (protein) MEFVKCLGHPEEFYNLVRFRIGGKRKVMPKMDQDSLSSSLKTCYKYLNQTSRSFAAVIQALDGEMRNAVCIFYLVLRALDTLEDDMTISVEKKVPLLHNFHSFLYQPDWRFMESKEKDRQVLEDFPTISLEFRNLAEKYQTVIADICRRMGIGMAEFLDKHVTSEQEWDKYCHYVAGLVGIGLSRLFSASEFEDPLVGEDTERANSMGLFLQKTNIIRDYLEDQQGGREFWPQEVWSRYVKKLGDFAKPENIDLAVQCLNELITNALHHIPDVITYLSRLRNQSVFNFCAIPQVMAIATLAACYNNQQVFKGAVKIRKGQAVTLMMDATNMPAVKAIIYQYMEEIYHRIPDSDPSSSKTRQIISTIRTQNLPNCQLISRSHYSPIYLSFVMLLAALSWQYLTTLSQVTEDYVQTGEH |  |  |  |  |  |  | Km [10]: 2.3 µM; Vmax [10]: 4800 nmol/min/mg; Km [11]: 430 µM; Vmax [11]: 3800 nmol/min/mg
